KCNQ1 pot – potentiators or activators of KCNQ1 channel, primary screen, cell-based, thallium flux, high-throughput; B-score at 10 µM; 0.35% of 310,000 active; CHO-K1 KCNQ1, thallium flux FluxOR fluorescence; stronger effect = higher value;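 active = fluorescence ratio B-score, a plate-corrected score, at least three library SD, with initial intensity B-score within 5 SD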
Target sequence (P51787 whole entry, looked up): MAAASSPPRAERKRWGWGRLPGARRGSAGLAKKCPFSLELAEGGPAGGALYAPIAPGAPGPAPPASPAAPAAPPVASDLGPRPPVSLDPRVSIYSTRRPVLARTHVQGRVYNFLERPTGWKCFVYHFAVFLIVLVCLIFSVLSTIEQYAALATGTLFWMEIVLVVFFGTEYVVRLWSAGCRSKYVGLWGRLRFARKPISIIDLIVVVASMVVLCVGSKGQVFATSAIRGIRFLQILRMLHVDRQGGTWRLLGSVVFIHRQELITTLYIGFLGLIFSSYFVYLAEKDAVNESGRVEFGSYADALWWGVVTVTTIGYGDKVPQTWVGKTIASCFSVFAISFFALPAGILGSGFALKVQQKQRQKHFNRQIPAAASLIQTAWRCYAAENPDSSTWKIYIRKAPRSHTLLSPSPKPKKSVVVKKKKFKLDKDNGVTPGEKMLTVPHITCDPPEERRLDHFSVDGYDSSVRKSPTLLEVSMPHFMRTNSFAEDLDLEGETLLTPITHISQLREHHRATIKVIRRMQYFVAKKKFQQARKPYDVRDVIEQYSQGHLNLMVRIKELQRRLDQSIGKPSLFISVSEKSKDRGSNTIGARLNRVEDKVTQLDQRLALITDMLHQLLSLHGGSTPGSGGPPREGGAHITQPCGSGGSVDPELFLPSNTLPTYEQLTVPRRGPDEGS
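Assay system: CHO-K1 cells stably expressing KCNQ1; Medium: assay buffer with matched DMSO; Also added: K+/Tl+ depolarizing stimulus; Dosing: single dose; Timing: dye 90 min, compound 20 min, room temperature; Measured by: kinetic FluxOR thallium fluorescence, 10-s 1-Hz baseline, 110-s post-stimulus read; Read-out: peak-minus-minimum fluorescence over initial fluorescence, negative-control normalized, B-scored.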
Kir21 inh – inhibitors of mouse Kir2.1 inward-rectifier potassium channel | Inward rectifier potassium channel 2 (Mus musculus), P35561 | AID 1672, 2009 | HEK293-Kir2.1, FluxOR thallium flux fluorescence; stronger effect = lower value | 0.85% of 310,000 active | B-score at 10 µM;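 active = fluorescence ratio B-score at or below minus 3 SD of library scores, with starting-brightness B-score within 2 SD, cut at about -4.2 in these data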;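 note: channel flux triggered by added potassium and thallium sulfate stimulus; B-score of peak minus minimum fluorescence over baseline after thallium stimulus; more negative B-score means stronger Kir2.1 block with less thallium influx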
KCNQ1 inh – inhibitors of human KCNQ1 channel, primary screen, cell-based, thallium flux, high-throughput; Potassium voltage-gated channel subfamily KQT member 1 (Homo sapiens), P51787; CHO-K1 KCNQ1, FluxOR thallium flux fluorescence; stronger effect = higher value; B-score at 10 µM; 1.3% of 310,000 active; AID 2642, 2010;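 active = compounds whose thallium flux B-score, printed positive for inhibition, exceeds three library SD while starting fluorescence stays within three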;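 note: channel opened by potassium depolarization with thallium stimulus after 20 min compound exposure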
KCNK3 inh – human KCNK3 channel inhibitors, primary screen, CHO cells, FluxOR thallium flux, B-score; 0.84% of 340,000 active; FluxOR fluorescence; stronger effect = lower value; Potassium channel subfamily K member 3 (Homo sapiens), O14649; B-score at 10 µM;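 active = B-score under library mean minus 4 SD, starting fluorescence ratio at most library mean plus 5 SD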;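 note: more negative B-score means stronger inhibition of thallium flux through KCNK3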
hERG rescue – hERG rescue from dofetilide block, primary screen, cell-based, CHO-hERG, FluxOR thallium flux, dofetilide IC70. Voltage-gated inwardly rectifying potassium channel KCNH2 (Homo sapiens), Q12809. dofetilide IC70 present. activation (rescue from dofetilide block), less the hit threshold, % at 10 µM. 0.51% of 310,000 active;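 active = activation above the mean of controls blocked by dofetilide plus 5 SD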;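 note: thallium influx through hERG after potassium depolarization seen as dye fluorescence rise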
KCNK9 block – KCNK9 potassium channel inhibitors, primary screen, HEK293 cells, thallium flux; Potassium channel subfamily K member 9 (Homo sapiens), Q9NPC2; 1.2% of 310,000 active; FluxOR thallium flux fluorescence; stronger effect = lower value; B-score at 10 µM;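 active = ratio B-score over 3 SD below the library mean, with starting fluorescence within 5 SD of its mean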;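 note: negative B-score means less thallium flux so channel inhibition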
Active calls of the source: *; i = inactive; . = no result given. Compounds with a hit are over-represented: about 3.8% of the library has one in this group of screens.

SMILES	KCNQ1 pot	Kir21 inh	KCNQ1 inh	KCNK3 inh	hERG rescue	KCNK9 block
CCOc1cc(CNCc2ccccc2)ccc1OCC(=O)NC1CCCCC1	i	-4.38*	i	i	-3.2	i
CCCOC(=O)c1ccc(NC(=O)c2ccccc2OC)cc1	i	2.51	i	i	-11.8	-7.54*
Cc1ccc(-c2cc(-c3ccccc3)nc(N/N=C/c3cccnc3)n2)cc1	i	1.03	i	i	-14.0	i
Cc1cc(C)n(C(=O)/C(C#N)=N\Nc2ccccc2[N+](=O)[O-])n1	i	2.09	i	i	-20.7	i
COc1cccc(C(=O)NNC(=O)C(=O)Nc2ccc(C)c(Cl)c2)c1	35*	-0.02	i	i	31.1*	i
O=C(COc1cccc(C(F)(F)F)c1)Nc1ccccc1N1CCCCC1	i	-0.43	i	i	-14.9	-7.84*
CCOC(=O)C1CCN(C(=O)c2cccnc2)CC1	i	0.55	i	i	0.4	i
O=C(CCC1CCCN(C(=O)C2=CCCCC2)C1)N1CCN(c2ccccn2)CC1 (stereo not given)	i	0.2	i	i	-7.0	i
CCn1nc(C(=O)OCC(=O)c2ccc(F)cc2)c2ccccc2c1=O	i	0.38	i	i	-1.7	i
CCOC(=O)c1c(NC(=S)NC)sc2c1CC(C)(C)SC2	71*	-0.59	i	i	44.5*	i
Nc1nnc(SCC(=O)Nc2cccc3ccccc23)s1	i	0.07	i	i	-2.5	i
COc1cc(NC(=O)c2cc3ccccc3cc2O)c(OC)cc1Cl	i	0.36	i	i	-7.2	i
CN1CCN(C2=C(NS(=O)(=O)c3cccs3)C(=O)c3ccccc3C2=O)CC1	i	0.63	i	i	-6.7	i
Cc1cc(C)nc(SCc2nnc(SCC(=O)N3CCCc4ccccc43)o2)n1	i	-5.05*	i	i	-6.3	i
C/C=C/c1ccc(OCCN2CCc3ccccc3C2)c(OC)c1	i	-11.2*	i	i	-17.5	i
O=c1[nH]c(NCCO)nc2c1C1(CCCC1)Cc1ccccc1-2	i	-1.47	i	i	-16.0	i
COc1ccccc1N1CCN(C(=O)CCCN2C(=O)c3cccc4cccc(c34)C2=O)CC1	i	0.99	6*	i	-2.9	i
O=C(NCCCN1CCOCC1)c1cn(-c2ccccc2)nc1-c1cccs1	i	-4.49*	i	i	-11.3	i
CCN(Cc1ccccc1)S(=O)(=O)c1ccc(OC)c2ncccc12	i	-2.13	i	i	-8.1	i
Cc1ccc([N+](=O)[O-])cc1NC(=O)C1CCCC1	i	0.04	i	i	5.0*	i
Cc1cc(N/N=C/c2ccc(F)cc2)nc(NCc2ccccc2)n1	i	0.56	i	i	-20.8	i
O=C(NCCN1CCOCC1)c1cc(-c2ccccc2Cl)nc2ccccc12	i	0.07	i	i	-15.4	i
Cc1csc2c(N3CCCCC3)ncnc12	i	0.44	i	i	8.6*	i
Clc1ccc(C(c2ccccc2)N2CCN(c3ccccn3)CC2)cc1 (stereo not given)	i	-1.94	i	i	-9.1	-7.26*
COc1cc(CCC(=O)N2CCN(S(=O)(=O)c3ccc(C)cc3)CC2)cc(OC)c1OC	.	.	.	i	.	.
SMILES	KCNQ1 pot	Kir21 inh	KCNQ1 inh	KCNK3 inh	hERG rescue	KCNK9 block
COc1ccccc1CNCC(O)(c1ccc(F)cc1)c1ccc(F)cc1	i	-5.92*	i	i	-15.8	i
Cc1csc(NC(=O)C(C)Oc2ccc(Br)cc2)n1 (stereo not given)	i	-4.96*	i	i	-19.7	i
COCCN(C(=O)COC(=O)c1cccnc1SC)c1c(N)n(Cc2ccccc2)c(=O)[nH]c1=O	i	-0.35	i	i	-6.4	i
O=C(CN1CCCCCC1)Nc1ccc(Oc2ccccc2)cc1	19*	-1.96	i	i	18.2*	i
CCCCN1CC(=O)N2[C@H]3c4ccccc4OC[C@@H]3[C@H](C(=O)OCC)[C@]2(C)C1=O	.	.	.	i	.	.
CC(C)(C)c1ccccc1OCCOCCSc1ncccn1	i	0.24	i	i	-9.9	-7.5*
Cc1ccccc1NC(=O)c1ccc2c(c1)OCCO2	i	-2.48	i	i	-4.0	i
Cc1sc2nc3c(C(=O)N4CCCC4)cc(C(=O)c4ccccc4O)cn3c(=O)c2c1C	i	0.45	i	i	-10.5	i
COc1ccc(Br)cc1CN(C)C(=O)c1ccccc1OCc1c(C)noc1C	i	-1.72	i	i	-14.1	i
CS(=O)(=O)c1ccc(C(=O)OCc2nnc(-c3ccccc3)o2)cc1[N+](=O)[O-]	21*	0	i	i	-16.8	i
Cc1c(NC(=O)c2ccc3c(c2)OCO3)cccc1-c1nc2ccccc2o1	i	-0.31	i	i	6.0*	i
Cc1cccc(C(=O)Nc2scc(-c3ccc(Br)cc3)c2C(=O)O)c1	i	2.19	i	i	-8.3	i
CSc1nnc2n(C)c3c(c(=O)n12)C1(CCCC1)Cc1ccccc1-3	i	-1.49	i	i	-19.8	-7.17*
COc1ccc([N+](=O)[O-])cc1NC(=O)C(C)c1ccccc1 (stereo not given)	i	0.68	i	i	-0.2	i
Cc1ccccc1C(=O)NNC(=S)NC(=O)c1ccc(Cl)cc1Cl	15*	1.44	i	i	-15.2	i
Cc1onc(-c2ccccc2)c1C(=O)NNC(=S)NC(=O)c1ccc(Br)cc1	34*	1.77	i	i	-16.1	i
CCc1ccc(NC(=O)C(=O)NNC(=O)c2cccc(OC)c2)cc1	76*	1.48	i	i	38.4*	i
CCOC(=O)C1=C(C)N=C2SCCC(=O)N2C1c1cc(Br)ccc1OC (stereo not given)	i	-1.58	i	i	-4.7	i
CC(C)(C)c1csc(N/N=C/c2cccnc2)n1	i	-0.71	i	i	-19.8	i
COc1cc([N+](=O)[O-])ccc1NC(=O)Nc1ccc2c(c1)OCCO2	i	0.87	i	i	4.6*	i
COc1ccccc1N1CCN(S(=O)(=O)c2c(C)[nH]c(=O)[nH]c2=O)CC1	i	-0.72	i	i	-14.2	i
Cc1cccc(-n2ncc3c(N(C)Cc4ccccc4)ncnc32)c1	i	-0.74	i	-11*	-9.1	i
